Experimental data of several laboratories.
Each line is one published result; the experiments were not run side by side.
Target: Serine/threonine-protein kinase 24 (STK24, Homo sapiens, UniProt Q9Y6E0)

The remaining binding of c1cnn2ncc(-c3ccnc(N4CCC45COC5)n3)c2c1 is reported as 74% (binding; 1 µM).
Cn1nc(C(=O)NCc2ccc(C(=O)O)cc2)cc1-c1ccc2[nH]ccc2c1 gave a remaining binding of 97% (cell-free assay; competition with immobilised ligand; 0.1 µM).
With CN(CCCC(F)(F)F)c1nccc(-c2cnn3ncccc23)n1 the remaining binding was 100% (binding; 1 µM).
With CCS(=O)(=O)c1cc2cc(C[C@](O)(CC(C)(C)c3ccc(F)cc3C(N)=O)C(F)(F)F)[nH]c2cn1 the remaining binding was 86% (cell-free assay; competition with immobilised ligand; 1 µM).
For COc1ncc2cc3ccccc3nc2c1C#N, the remaining binding was 97% (cell-free assay; competition with immobilised ligand; 5 µM).
For c1cncc(-c2cccc(Nc3nccc(NC4CCCCC4)n3)c2)c1, the remaining binding was 93% (binding; competition with immobilised ligand; 10 µM).
The remaining binding of CS(=O)(=O)NCC[C@H](NC(=O)c1cncc2c1cnn2-c1ccc(F)cc1)c1ccnc(S(C)(=O)=O)c1 is reported as 100% (cell-free assay; competition with immobilised ligand; 1 µM).
For N[C@H]1CCN(c2nccc(-c3cnn4ncccc34)n2)C1, the remaining binding was 83% (binding; 1 µM).
COc1cnc(Nc2cccc(S(N)(=O)=O)c2)nc1N1CCN(c2ccccc2)C(=O)C1 gave a remaining binding of 97% (binding; competition with immobilised ligand; 1 µM).
O=C(Nc1c[nH]nc1C(=O)NC1CCNCC1)c1cc(F)cc(F)c1 has a remaining binding of 91% (binding; competition with immobilised ligand; 1 µM).
With C[C@@H]1CCN(c2nccc(-c3cnn4ncccc34)n2)C1 the remaining binding was 63% (binding; 1 µM).
O=C(NCCCN1CCOCC1)c1ccc(Nc2ncc(Cl)c(-c3ccc(Cl)s3)n2)cc1 has a remaining binding of 17% (binding; competition with immobilised ligand; 1 µM).
CN(C)c1nccc(-c2cnn3ncccc23)n1 gave a remaining binding of 100% (binding; 1 µM).
CCCCN(CCCC)C(=O)CN1C[C@@H](c2cc(OC)c3c(c2)OCO3)[C@H](C(=O)O)[C@H]1CC(C)(C)CCC gave a remaining binding of 93.9% (cell-free assay; competition with immobilised ligand; 1 µM).
For Cc1cnc(Nc2ccc(C(=O)N3CCC(N4CCCC4)CC3)cc2)nc1-c1cc2ccccc2s1, the remaining binding was 84% (binding; competition with immobilised ligand; 1 µM).
The remaining binding of O=C(NCc1ncc(C(F)(F)F)cc1Cl)c1ccc2c(c1)C1(CCS(=O)(=O)CC1)[C@@H](C1CC1)N2S(=O)(=O)c1ccc(F)cc1 is reported as 100% (cell-free assay; competition with immobilised ligand; 1 µM).
With O=C(c1ccc(Nc2ncc(Cl)c(-c3cc4ccccc4s3)n2)cc1)N1CCC(N2CCCC2)CC1 the remaining binding was 92% (binding; competition with immobilised ligand; 1 µM).
COc1cnc(Nc2cccc(S(N)(=O)=O)c2)nc1N1CCN(c2ccccc2)CC1 gave a remaining binding of 82% (binding; competition with immobilised ligand; 1 µM).
For Cc1cnn2ncc(-c3ccnc(N(C)C)n3)c2c1, the remaining binding was 98% (binding; 1 µM).
